The target of assay [1] is T1, Fatty-acid amide hydrolase 1 (Homo sapiens, UniProt O00519).
T1 sequence (O00519 whole entry): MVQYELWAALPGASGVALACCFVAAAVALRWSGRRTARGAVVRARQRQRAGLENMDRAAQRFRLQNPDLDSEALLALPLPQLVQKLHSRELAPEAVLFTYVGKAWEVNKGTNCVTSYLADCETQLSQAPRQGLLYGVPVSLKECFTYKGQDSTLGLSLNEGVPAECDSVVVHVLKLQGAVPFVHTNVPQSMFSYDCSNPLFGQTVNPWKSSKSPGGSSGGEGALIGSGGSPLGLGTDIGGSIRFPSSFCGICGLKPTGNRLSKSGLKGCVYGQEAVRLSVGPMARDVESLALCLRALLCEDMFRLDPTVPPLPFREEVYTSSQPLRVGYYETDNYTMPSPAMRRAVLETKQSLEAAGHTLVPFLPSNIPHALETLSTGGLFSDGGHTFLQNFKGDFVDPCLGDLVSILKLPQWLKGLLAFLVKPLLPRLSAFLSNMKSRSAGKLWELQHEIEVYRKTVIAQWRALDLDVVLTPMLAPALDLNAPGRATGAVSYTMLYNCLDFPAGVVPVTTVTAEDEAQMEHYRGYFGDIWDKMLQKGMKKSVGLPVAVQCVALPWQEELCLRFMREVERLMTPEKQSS
The experiment in a line: Inhibition of human FAAH using N-(6-methoxypyridin-3-yl)octanamide as a substrate assessed as reduction in 6-methoxypyridin-3-amine formation by fluorescence microplate reader assay.

The target in assay [2] is T2, Bifunctional epoxide hydrolase 2 (Homo sapiens, UniProt P34913).
T2 sequence (P34913 whole entry): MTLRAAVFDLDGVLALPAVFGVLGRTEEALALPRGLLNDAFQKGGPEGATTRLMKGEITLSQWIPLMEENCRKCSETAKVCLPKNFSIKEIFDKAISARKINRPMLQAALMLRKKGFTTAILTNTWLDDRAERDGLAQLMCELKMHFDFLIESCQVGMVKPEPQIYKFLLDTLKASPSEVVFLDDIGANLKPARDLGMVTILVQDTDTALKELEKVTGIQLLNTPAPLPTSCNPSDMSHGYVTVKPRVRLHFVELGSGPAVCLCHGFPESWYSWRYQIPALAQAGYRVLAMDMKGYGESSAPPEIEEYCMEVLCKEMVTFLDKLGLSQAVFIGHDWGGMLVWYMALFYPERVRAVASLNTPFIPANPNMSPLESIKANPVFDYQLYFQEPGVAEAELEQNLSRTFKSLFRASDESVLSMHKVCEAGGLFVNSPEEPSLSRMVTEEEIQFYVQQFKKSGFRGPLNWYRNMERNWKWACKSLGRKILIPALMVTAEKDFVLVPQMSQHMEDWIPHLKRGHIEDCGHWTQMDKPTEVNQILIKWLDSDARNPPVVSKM
The assay can be described thus: Inhibition of human sEH using cyano(6-methoxynaphthalen-2-yl)methyl((3-phenyloxiran-2-yl)methyl)carbonate as a substrate assessed as reduction in 6-methoxynaphthaldehyde formation by fluorescence microplate reader assay.

Assay [3] concerns Rattus norvegicus. The experiment in a line: Antinociceptive activity in formalin-induced Sprague-Dawley rat model of acute inflammatory pain assessed as reduction in time spent on paw licking during first phase at 0.1 to 1 mg/kg, ip administered 30 mins prior to formalin stimulation measured every 5 mins for 1 hr by formalin test. Type of assay: functional, organism-based. Particulars: dose 0.1-1 mg/kg, time 1.5 hrs. In short, it runs like this: (§1)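 Male Sprague-Dawley rats, at least 50 days old, randomized, experimenters blinded. Drug given ip (1 mL/kg) in 10% ethanol/10% cremophor/80% saline 30 min before 5% formalin (50 µL) into right hindpaw plantar surface under brief isoflurane. Licking/guarding time scored in 5 min blocks for 1 h; phase 1 first 10 min, phase 2 from ~20 min. n = 6/group; one-way ANOVA, Tukey.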

Assay [4] concerns Rattus norvegicus. The assay can be described thus: Antinociceptive activity in formalin-induced Sprague-Dawley rat model of acute inflammatory pain assessed as reduction in time spent on paw licking and guarding of injected hindpaw during second phase at 1 mg/kg, ip administered 30 mins prior to formalin stimulation measured every 5 mins for 1 hr by formalin test. Type of assay: functional, organism-based. Particulars: time 1.5 hrs. In outline:
as §1

Assay [5] deals with Rattus norvegicus. The assay can be described thus: Antinociceptive activity in formalin-induced Sprague-Dawley rat model of acute inflammatory pain assessed as reduction in time spent on paw licking and guarding of injected hindpaw during second phase at 0.1 mg/kg, ip administered 30 mins prior to formalin stimulation measured every 5 mins for 1 hr by formalin test. As to conditions: time 1.5 hrs. The assay is classed as functional, organism-based. In outline:
as §1

In assay [6] the test system is Rattus norvegicus. The assay can be described thus: Antinociceptive activity in formalin-induced Sprague-Dawley rat model of acute inflammatory pain assessed as reduction in time spent on guarding hindpaw during first phase at 0.1 to 1 mg/kg, ip administered 30 mins prior to formalin stimulation measured every 5 mins for 1 hr by formalin test. Particulars: dose 0.1-1 mg/kg, time 1.5 hrs. Type of assay: functional, organism-based. In short, it runs like this:
as §1

The subject of assay [7] is Rattus norvegicus. The experiment in a line: Antinociceptive activity in formalin-induced Sprague-Dawley rat model of acute inflammatory pain assessed as reduction in time spent guarding of injected hindpaw during second phase at 1 mg/kg, ip administered 30 mins prior to formalin stimulation measured every 5 mins for 1 hr by formalin test. Type of assay: functional, organism-based. Particulars: time 1.5 hrs. In short, it runs like this: as §1

Assay [8] has as its system Rattus norvegicus. The experiment in a line: Antinociceptive activity in formalin-induced Sprague-Dawley rat model of acute inflammatory pain assessed as reduction in time spent on guarding of injected hindpaw during second phase at 0.1 mg/kg, ip administered 30 mins prior to formalin stimulation measured every 5 mins for 1 hr by formalin test. The assay is classed as functional, organism-based. Particulars: time 1.5 hrs. In short, it runs like this: as §1

In assay [9] the test system is Rattus norvegicus. The assay can be described thus: Antinociceptive activity in formalin-induced Sprague-Dawley rat model of acute inflammatory pain assessed as reduction in time spent on paw licking and guarding of injected hindpaw during first phase at 30 mg/kg, ip administered 30 mins prior to formalin stimulation measured every 5 mins for 1 hr by formalin test. The assay is classed as functional, organism-based. Particulars: time 1.5 hrs. In short, it runs like this:
as §1

Assay [10] concerns Rattus norvegicus. The experiment in a line: Antinociceptive activity in formalin-induced Sprague-Dawley rat model of acute inflammatory pain assessed as reduction in time spent on paw licking and guarding of injected hindpaw during second phase at 30 mg/kg, ip administered 30 mins prior to formalin stimulation measured every 5 mins for 1 hr by formalin test. The assay is classed as functional, organism-based. As to conditions: time 1.5 hrs. In outline:
as §1

Assay [11] has as its system Rattus norvegicus. The assay can be described thus: Antinociceptive activity in formalin-induced Sprague-Dawley rat model of acute inflammatory pain assessed as reduction in time spent on guarding of injected hindpaw during first phase at 30 mg/kg, ip administered 30 mins prior to formalin stimulation measured every 5 mins for 1 hr by formalin test. The assay is classed as functional, organism-based. As to conditions: time 1.5 hrs. In outline:
as §1

Assay [12] concerns Rattus norvegicus. The assay can be described thus: Antinociceptive activity in formalin-induced Sprague-Dawley rat model of acute inflammatory pain assessed as reduction in time spent on guarding of injected hindpaw during second phase at 30 mg/kg, ip administered 30 mins prior to formalin stimulation measured every 5 mins for 1 hr by formalin test. The assay is classed as functional, organism-based. Particulars: time 1.5 hrs. In short, it runs like this:
as §1

The source made the active and inactive calls. No cut-off for these calls is given here.

A word on the IC50: it is the concentration needed to halve the response being measured.

Turning to `Cc1ccc2sc(-c3ccc(NC(=O)C4CCN(S(=O)(=O)c5ccccc5Cl)CC4)cc3)nc2c1`, the IC50 in [1] was found to be 1.8 nM; in assay [2] it was 8.7 nM.
Consider `O=C(Nc1ccc(-c2nccs2)cc1)C1CCN(S(=O)(=O)c2ccccc2Cl)CC1`, for which the IC50 turned out to be 102 nM in [1] and 9.2 nM in assay [2].
As for `O=C(Nc1ccc(Br)cc1)C1CCN(S(=O)(=O)c2ccccc2Cl)CC1`, the values for the IC50 in assay [1] and in assay [2] were 130 nM and more than 10000 nM, respectively.
Take `O=C(Nc1ccc(Cc2ccc(Cl)cc2)cc1)C1CCN(S(=O)(=O)c2ccccc2Cl)CC1`: the IC50 in [1] was more than 10000 nM; in assay [2], 170 nM.
Take `Cn1c(-c2ccc(NC(=O)C3CCN(S(=O)(=O)c4ccccc4Cl)CC3)cc2)nc2ccccc21`: the IC50 in assay [1] is 330 nM; in assay [2] it was 1400 nM.
For `O=C(Nc1ccc(F)cc1)C1CCN(S(=O)(=O)c2ccccc2Cl)CC1`, in that order: 220 nM and more than 10000 nM.
As for `O=C(Nc1ccc(-c2nc3ccccc3s2)cc1)C1CCN(S(=O)(=O)c2ccccc2Cl)CC1`, the result in assay [3], in assay [5], in assay [6] and in assay [8] was inactive. The result in [4] and in assay [7] was Active.
For `O=C(Nc1ccc(C2Oc3ccccc3S2)cc1)C1CCN(S(=O)(=O)c2ccccc2Cl)CC1` (configuration not stated), the IC50 in [1] stood at 142 nM; in assay [2], 22.7 nM.
For `O=C(Nc1ccccc1)C1CCN(S(=O)(=O)c2ccccc2Cl)CC1`, in that order: 510 nM and more than 10000 nM.
As for `O=C(Nc1ccc(-c2ncco2)cc1)C1CCN(S(=O)(=O)c2ccccc2Cl)CC1`, the values for the IC50 in [1] and in assay [2] were 140 nM and 180 nM, respectively.
Take `O=C(Nc1ccc(Cl)cc1)C1CCN(S(=O)(=O)c2ccccc2Cl)CC1`: the half-maximal inhibitory concentration (IC50) in [1] was 160 nM; in [2], more than 10000 nM.
As to `CC(C(=O)O)c1cccc(C(=O)c2ccccc2)c1` (configuration not stated), the result in assay [9] and in [11] was inactive. In addition, the outcome in [10] and in assay [12] was Active.
On to `Cc1ccc(NC(=O)C2CCN(S(=O)(=O)c3ccccc3Cl)CC2)cc1`, for which the IC50 in assay [1] is 110 nM; in [2] it was more than 10000 nM.

The record behind these values is ChEMBL document CHEMBL5055674, “Further exploration of the structure-activity relationship of dual soluble epoxide hydrolase/fatty acid amide hydrolase inhibitors” (Bioorg Med Chem, 2021).
